# Reference: ChEMBL document CHEMBL1122229, “alpha-adrenoreceptor reagents. 1. Synthesis of some 1,4-benzodioxans as selective presynaptic alpha 2-adrenoreceptor antagonists and potential antidepressants” (J Med Chem, 1983)
# Calls of active or inactive are those of the source. No cut-off for these calls is given here.
# What was measured:
# [1] = biological target: T1, Adrenergic receptor alpha-1 (Rattus norvegicus) (UniProt P15823+P23944+P43140); assay: In vitro postsynaptic agonist potency at alpha-1 adrenergic receptor in rat anococcygeus muscle relative to phenylephrine; IA means inactive.; assay type: functional, tissue-based
# T1 sequence (P15823 whole entry, looked up): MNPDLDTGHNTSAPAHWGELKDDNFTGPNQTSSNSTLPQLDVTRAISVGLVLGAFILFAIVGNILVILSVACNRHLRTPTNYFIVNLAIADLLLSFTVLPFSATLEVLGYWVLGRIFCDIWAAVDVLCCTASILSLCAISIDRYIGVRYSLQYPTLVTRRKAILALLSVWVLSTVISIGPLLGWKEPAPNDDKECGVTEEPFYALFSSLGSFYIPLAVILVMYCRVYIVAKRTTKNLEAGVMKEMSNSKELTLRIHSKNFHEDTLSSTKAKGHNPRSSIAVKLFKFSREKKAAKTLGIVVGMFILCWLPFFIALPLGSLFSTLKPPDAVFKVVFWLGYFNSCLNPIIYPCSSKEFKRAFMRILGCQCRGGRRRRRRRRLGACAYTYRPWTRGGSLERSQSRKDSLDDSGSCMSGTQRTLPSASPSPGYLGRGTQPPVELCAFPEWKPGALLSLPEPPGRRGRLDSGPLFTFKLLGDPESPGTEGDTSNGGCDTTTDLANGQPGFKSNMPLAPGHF
# T1 sequence (P23944 whole entry, looked up): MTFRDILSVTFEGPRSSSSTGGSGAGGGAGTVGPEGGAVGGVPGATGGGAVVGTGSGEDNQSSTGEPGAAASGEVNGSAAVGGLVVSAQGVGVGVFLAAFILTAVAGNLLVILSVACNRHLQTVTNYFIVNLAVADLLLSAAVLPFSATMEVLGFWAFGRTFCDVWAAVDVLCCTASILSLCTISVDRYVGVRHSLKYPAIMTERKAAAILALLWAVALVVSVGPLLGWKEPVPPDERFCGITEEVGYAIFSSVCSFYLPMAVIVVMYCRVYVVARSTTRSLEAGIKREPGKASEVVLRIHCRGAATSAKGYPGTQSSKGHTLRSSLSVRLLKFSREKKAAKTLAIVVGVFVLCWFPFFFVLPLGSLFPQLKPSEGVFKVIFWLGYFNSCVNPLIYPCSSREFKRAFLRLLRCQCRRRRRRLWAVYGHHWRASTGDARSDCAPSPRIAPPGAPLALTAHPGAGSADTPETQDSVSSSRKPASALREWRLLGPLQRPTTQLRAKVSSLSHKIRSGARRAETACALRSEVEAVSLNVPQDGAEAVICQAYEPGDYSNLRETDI
# T1 sequence (P43140 whole entry, looked up): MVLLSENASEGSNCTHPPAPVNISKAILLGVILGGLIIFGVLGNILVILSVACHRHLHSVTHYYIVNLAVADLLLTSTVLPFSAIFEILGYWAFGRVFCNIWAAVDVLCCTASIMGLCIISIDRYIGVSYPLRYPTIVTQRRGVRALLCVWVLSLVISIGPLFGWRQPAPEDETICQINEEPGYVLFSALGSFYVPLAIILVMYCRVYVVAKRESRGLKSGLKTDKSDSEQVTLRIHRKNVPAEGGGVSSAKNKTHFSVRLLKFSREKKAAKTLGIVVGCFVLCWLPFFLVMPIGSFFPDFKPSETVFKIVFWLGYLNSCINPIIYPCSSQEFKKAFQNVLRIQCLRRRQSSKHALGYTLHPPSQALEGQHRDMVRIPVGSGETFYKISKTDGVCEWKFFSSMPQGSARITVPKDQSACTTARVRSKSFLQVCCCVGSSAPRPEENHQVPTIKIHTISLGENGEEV
# Outline: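 Rat anococcygeus muscle (male Sprague–Dawley rats, 200–250 g) suspended at 0.5 g initial tension in a 50-mL organ bath. […] Standard dose-response curves were run before and after the analogue's curve.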
# [2] = biological target: T2, Adrenergic receptor alpha-2 (Rattus norvegicus) (UniProt P22086+P19328+P22909); assay: In vitro presynaptic agonist potency at alpha-2 adrenergic receptor in rat or mouse vas deferens relative to clonidine; IA means inactive; assay type: functional, tissue-based
# T2 sequence (P19328 whole entry, looked up): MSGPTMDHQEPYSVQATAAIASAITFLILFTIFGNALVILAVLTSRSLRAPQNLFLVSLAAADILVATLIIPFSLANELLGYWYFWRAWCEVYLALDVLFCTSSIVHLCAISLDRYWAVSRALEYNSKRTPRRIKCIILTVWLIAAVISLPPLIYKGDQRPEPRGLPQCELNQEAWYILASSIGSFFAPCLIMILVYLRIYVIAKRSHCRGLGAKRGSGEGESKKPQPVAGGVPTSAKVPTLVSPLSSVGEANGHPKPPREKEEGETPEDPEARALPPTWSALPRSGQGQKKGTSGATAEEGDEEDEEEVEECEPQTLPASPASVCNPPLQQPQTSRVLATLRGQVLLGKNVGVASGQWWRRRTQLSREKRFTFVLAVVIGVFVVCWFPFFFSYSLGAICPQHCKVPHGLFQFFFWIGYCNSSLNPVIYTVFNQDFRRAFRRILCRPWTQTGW
# T2 sequence (P22086 whole entry, looked up): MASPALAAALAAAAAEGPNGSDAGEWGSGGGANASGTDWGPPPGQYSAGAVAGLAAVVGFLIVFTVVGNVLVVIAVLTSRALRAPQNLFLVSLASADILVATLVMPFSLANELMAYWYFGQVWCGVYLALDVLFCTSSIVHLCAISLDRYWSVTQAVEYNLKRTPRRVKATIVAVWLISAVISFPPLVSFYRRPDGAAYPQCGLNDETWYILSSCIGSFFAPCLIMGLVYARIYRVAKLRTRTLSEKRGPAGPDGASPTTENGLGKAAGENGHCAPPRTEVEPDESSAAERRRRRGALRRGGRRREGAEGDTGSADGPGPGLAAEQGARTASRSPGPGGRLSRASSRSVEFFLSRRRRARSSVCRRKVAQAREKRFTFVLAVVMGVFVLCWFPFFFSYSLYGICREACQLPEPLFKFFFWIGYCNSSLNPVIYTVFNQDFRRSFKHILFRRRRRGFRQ
# T2 sequence (P22909 whole entry, looked up): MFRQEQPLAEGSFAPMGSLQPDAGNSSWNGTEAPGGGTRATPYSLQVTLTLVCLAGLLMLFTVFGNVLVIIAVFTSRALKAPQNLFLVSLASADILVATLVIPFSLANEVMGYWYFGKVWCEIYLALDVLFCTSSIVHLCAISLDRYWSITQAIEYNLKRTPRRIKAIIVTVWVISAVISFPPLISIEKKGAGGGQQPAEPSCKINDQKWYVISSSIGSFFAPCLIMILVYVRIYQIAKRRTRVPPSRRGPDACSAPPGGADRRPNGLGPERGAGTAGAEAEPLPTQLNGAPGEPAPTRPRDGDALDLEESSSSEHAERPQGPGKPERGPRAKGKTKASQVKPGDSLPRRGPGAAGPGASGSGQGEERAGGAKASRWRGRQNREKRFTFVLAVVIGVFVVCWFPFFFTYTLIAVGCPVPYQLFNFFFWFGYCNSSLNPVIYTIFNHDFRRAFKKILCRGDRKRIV
# Outline: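 Field-stimulated rat or mouse vas deferens (Krebs, 30 °C, 95% O2/5% CO2, 3-ms pulses at 0.1 Hz) with isometric twitch recording. […] Standard dose-response curves were run before and after the analogue's curve.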
# [3] = biological target: T1, Adrenergic receptor alpha-1 (Rattus norvegicus); assay: In vitro postsynaptic antagonist potency at alpha-1 adrenergic receptor in rat anococcygeus. Taken as standard; assay type: functional
# [4] = biological target: T1, Adrenergic receptor alpha-1 (Rattus norvegicus); assay: In vitro postsynaptic agonist potency at alpha-1 adrenergic receptor in rat anococcygeus muscle relative to phenylephrine; assay type: functional, tissue-based
# [5] = In vitro antagonism at Alpha-2 adrenergic receptor in rat or mouse vas deferens relative to RX781094.; assay type: functional
# Outline: (§1)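 Prostatic half of vas deferens from male Sprague–Dawley rats (200–250 g; Krebs, 30 °C, 95% O2/5% CO2, 0.1 Hz, 3-ms, 40 V) or from mice (magnesium-free Krebs, 100–140 V). Tension 0.5 g; isometric twitch recording. […] The concentration giving 50% reversal of the inhibition was compared with standard 5 in the same tissue.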
# [6] = biological target: T1, Adrenergic receptor alpha-1 (Rattus norvegicus); assay: In vitro postsynaptic antagonist potency at alpha-1 adrenergic receptor in rat anococcygeus relative to compound 5 (RX781094); assay type: functional
# [7] = biological target: T1, Adrenergic receptor alpha-1 (Rattus norvegicus); assay: Ratio of presynaptic antagonist potency to postsynaptic antagonist potency; assay type: functional
# [8] = tested on: Alpha-2 adrenergic receptor (Rattus norvegicus); assay: In vitro presynaptic agonist potency at Alpha-2 adrenergic receptor in rat or mouse vas deferens relative to clonidine; IA means inactive
# [9] = biological target: T1, Adrenergic receptor alpha-1 (Rattus norvegicus); assay: In vitro postsynaptic antagonist potency at alpha-1 adrenergic receptor in rat anococcygeus relative to compound 5 (RX781094); IA means compound is inactive.; assay type: functional
# [10] = biological target: T2, Adrenergic receptor alpha-2 (Rattus norvegicus); assay: In vitro presynaptic agonist potency at alpha-2 adrenergic receptor in rat or mouse vas deferens relative to clonidine; assay type: functional, tissue-based
# Outline: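 Field-stimulated rat or mouse vas deferens under 0.5 g tension, at 0.1 Hz with 3-ms pulses, 30 °C, gassed with 95% O2/5% CO2. Contractions were recorded isometrically. Standard dose-response curves were run before and after each analogue curve. Potency was expressed relative to the standard in the same experiment.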
# [11] = tested on: Alpha-2 adrenergic receptor (Rattus norvegicus); assay: In vitro presynaptic agonist potency at alpha-2 adrenergic receptor in rat or mouse vas deferens relative to clonidine; IA means inactive
# [12] = biological target: Adrenergic receptor alpha-2 (Homo sapiens) (UniProt P08913+P18825+P18089); assay: In vitro presynaptic antagonist potency at Alpha-2 adrenergic receptor in rat or mouse vas deferens relative to compound 5 (RX781094); assay type: functional, tissue-based; outline: as §1
# [13] = tested on: Alpha-2 adrenergic receptor (Rattus norvegicus); assay: In vitro presynaptic agonist potency at alpha-2 adrenergic receptor in rat or mouse vas deferens relative to clonidine; Inactive
SMILES,Agonist potency [1],Agonist potency [4],Antagonist potency [5],Antagonist potency [6],Selectivity [7],Agonist potency [8],other results
c1ccc2c(c1)OCC(C1=NCCN1)O2 (stereo unspecified),inactive,–,–,–,–,–,Agonist potency [2]: inactive; Antagonist potency [3]: 1
Brc1cc2c(cc1Br)OC(C1=NCCN1)CO2 (stereo unspecified),–,0.02,0.001,0.1,0.01,inactive,–
COc1ccccc1OCC1=NCCN1,–,10,–,–,–,–,Antagonist potency [9]: inactive; Agonist potency [10]: 0.001; Antagonist potency [11]: inactive
N/C(=N\CC(=O)O)C1COc2ccccc2O1 (stereo unspecified),inactive,–,<0.0003,< 0.023,–,inactive,–
COc1cc2c(cc1OC)OC(C1=NCCN1)CO2 (stereo unspecified),inactive,–,–,0.05,0.3,–,Antagonist potency [12]: 0.015; Agonist potency [13]: inactive
